Test results taken from article PMC8320078 (ACS Omega, 2021).

What was measured:
[1] = DPPH assay; settings: mean ± SD; for DPPH assay TEAC: isolated compounds
In short: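 Reduction of the DPPH free radical by extracts, fractions or isolated compounds, done in 96-well format following a published procedure. Quercetin and ascorbic acid were positive controls and MeOH the negative control. Runs were in triplicate (n = 3), reported as mean ± SD. Total antioxidant capacity was expressed as trolox equivalent antioxidant capacity (TEAC).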

[2] = ABTS assay; settings: isolated compounds; mean ± SD
In short: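 ABTS radical-scavenging capacity of isolated compounds, from a modified literature method. Activity was read from a trolox calibration curve (7.78–1000 μM) and expressed as trolox equivalents (μM TE/mM). Ascorbic acid and quercetin served as positive controls, MeOH as negative control. Each sample was run in triplicate (n = 3); values are mean ± SD.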

[3] = FRAP assay; settings: isolated compounds; mean ± SD
In short: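 FRAP: Fe3+ is reduced to Fe2+, which TPTZ chelates to form the Fe2+-TPTZ complex. Activity of isolated compounds was read from a trolox standard curve (7.78–1000 μM) and expressed as μM TE/mM. Quercetin and ascorbic acid were positive controls, MeOH the negative control. Triplicate runs (n = 3); mean ± SD.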

[4] = target: α-glucosidase (yeast) (Saccharomyces cerevisiae, UniProt P53341); assay: Inhibition of α-glucosidase; type: biochemical; settings: read-out: α-glucosidase assay IC50; yeast enzyme; mean ± SD
Sequence of α-glucosidase (yeast) (P53341 whole entry): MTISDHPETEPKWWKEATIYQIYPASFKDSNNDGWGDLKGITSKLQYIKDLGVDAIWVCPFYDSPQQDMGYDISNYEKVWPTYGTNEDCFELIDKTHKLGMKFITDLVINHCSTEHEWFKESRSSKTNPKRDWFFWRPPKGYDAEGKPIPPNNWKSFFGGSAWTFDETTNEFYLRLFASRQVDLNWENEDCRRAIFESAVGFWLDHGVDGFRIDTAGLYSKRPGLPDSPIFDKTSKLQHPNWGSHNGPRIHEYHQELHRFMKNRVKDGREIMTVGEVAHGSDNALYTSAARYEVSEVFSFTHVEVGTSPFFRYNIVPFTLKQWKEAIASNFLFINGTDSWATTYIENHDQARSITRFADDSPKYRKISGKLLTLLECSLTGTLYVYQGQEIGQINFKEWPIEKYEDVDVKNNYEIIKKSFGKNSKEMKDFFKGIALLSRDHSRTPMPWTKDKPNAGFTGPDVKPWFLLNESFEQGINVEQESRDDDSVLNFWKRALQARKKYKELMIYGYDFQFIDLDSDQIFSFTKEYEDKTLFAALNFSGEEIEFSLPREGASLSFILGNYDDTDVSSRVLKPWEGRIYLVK

[5] = target: T1, porcine pancreatic lipase (PPL) (Sus scrofa, UniProt P00591); assay: Inhibition of pancreatic lipase; type: biochemical; settings: read-out: lipase assay IC50, mean ± SD
T1 sequence (P00591 1-450): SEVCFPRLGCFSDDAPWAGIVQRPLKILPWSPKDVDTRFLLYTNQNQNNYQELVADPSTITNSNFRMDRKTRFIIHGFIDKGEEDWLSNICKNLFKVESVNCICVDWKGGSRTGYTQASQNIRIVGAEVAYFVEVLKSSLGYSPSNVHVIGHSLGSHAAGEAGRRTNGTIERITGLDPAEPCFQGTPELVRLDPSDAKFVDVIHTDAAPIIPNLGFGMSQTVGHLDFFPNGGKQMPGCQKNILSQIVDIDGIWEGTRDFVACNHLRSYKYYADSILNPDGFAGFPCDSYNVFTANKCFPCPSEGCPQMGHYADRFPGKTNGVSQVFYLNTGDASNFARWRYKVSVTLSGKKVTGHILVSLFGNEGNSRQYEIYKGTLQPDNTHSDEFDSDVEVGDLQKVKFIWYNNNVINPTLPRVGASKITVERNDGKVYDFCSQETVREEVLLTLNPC

[6] = system: formation of advanced glycation end products (AGEs), BSA-fructose model; assay: BSA-fructose antiglycation assay; type: biochemical, bovine; settings: read-out: BSA-fructose model IC50; isolated compounds; mean ± SD
[7] = system: formation of advanced glycation end products (AGEs), BSA-methylglyoxal model; assay: BSA-methylglyoxal antiglycation assay; type: biochemical, bovine; settings: read-out: BSA-methylglyoxal model IC50; isolated compounds; mean ± SD
[8] = system: formation of AGEs induced by glucose or methylglyoxal; settings: at 100 μM; cited from earlier work

IC50 [6] [µM]	IC50 [7] [µM]	DPPH assay EC50 ([1]; extracts/fractions) [µg/mL]	Molecule	DPPH assay TEAC [1] [μM TE/mM]	ABTS assay TEAC [2] [μM TE/mM]	FRAP assay TEAC [3] [μM TE/mM]	IC50 [4] [µM]	IC50 [5] [µM]	efficacy against formation of AGEs [8]
502 ± 70.9	> 1300	–	12β-O-benzoyl 3β,8β,12β,14β,20-pentahydroxy-(20S)-pregn-5-ene-3-O-β-D-glucopyranosyl-(1 → 4)-O-β-D-digitaloside [compound 1]	43.30 ± 3.12	12.14 ± 14.86	17.96 ± 4.25	920 ± 20	> 100	–
–	–	2.76 ± 1.63	O=C1O[C@H]([C@@H](O)CO)C(O)=C1O [ascorbic acid, reference compound]	802.73 ± 32.63	1132.84 ± 20.25	1195.58 ± 4.41	–	–	–
–	–	–	O=c1cc(-c2ccc(O)cc2)oc2cc(O)c([C@@H]3O[C@H](CO)[C@@H](O)[C@H](O)[C@H]3O)c(O)c12 [isovitexin]	–	–	–	–	–	over 85%
50.6 ± 3.9	847.3 ± 1.04	–	O=c1c(O)c(-c2ccc(O)c(O)c2)oc2cc(O)cc(O)c12 [quercetin, reference compound]	953.94 ± 4.17	1435.38 ± 14.02	1373.75 ± 35.39	–	–	–
–	–	–	O=c1cc(-c2ccc(O)cc2)oc2c([C@@H]3O[C@H](CO)[C@@H](O)[C@H](O)[C@H]3O)c(O)cc(O)c12 [vitexin]	–	–	–	–	–	over 85%
1032 ± 2.48	> 1300	–	CC[C@H](CC[C@@H](C)[C@H]1CC[C@H]2[C@@H]3CC=C4C[C@@H](O[C@@H]5O[C@H](CO)[C@@H](O)[C@H](O)[C@H]5O)CC[C@]4(C)[C@H]3CC[C@]12C)C(C)C [β-sitosterol-glucoside]	36.27 ± 10.39	11.81 ± 7.07	66.21 ± 16.25	–	–	–
> 1300	> 1300	–	CC[C@H](CC[C@@H](C)[C@H]1CC[C@H]2[C@@H]3CC=C4C[C@@H](O)CC[C@]4(C)[C@H]3CC[C@]12C)C(C)C [β-sitosterol]	37.87 ± 11.03	3.42 ± 9.77	13.50 ± 3.48	–	–	–

Molecule	IC50 [6] [µM]	IC50 [7] [µM]	DPPH assay EC50 ([1]; extracts/fractions) [µg/mL]	DPPH assay TEAC [1] [μM TE/mM]	ABTS assay TEAC [2] [μM TE/mM]	FRAP assay TEAC [3] [μM TE/mM]	IC50 [4] [µM]	IC50 [5] [µM]	efficacy against formation of AGEs [8]
CO[C@@H]1[C@@H](O)[C@H](O[C@H]2CC[C@@]3(C)C(=CC[C@]4(O)[C@@H]3CC[C@]3(C)[C@@H]([C@H](C)O[C@@H]5O[C@H](CO)[C@@H](O)[C@H](OC(=O)CC(C)C)[C@H]5O)CC[C@@]34O)C2)O[C@H](C)[C@@H]1O[C@@H]1O[C@H](CO)[C@@H](O)[C@H](O)[C@H]1O [compound 2, 3β,8β,14β,20-tetrahydroxy-(20S)-pregn-5-ene-3-O-β-D-glucopyranosyl-(1 → 4)-O-β-D-digitaloside-20-O-3-Isoval-β-D-glucopyranoside]	–	> 1300	–	30.27 ± 2.70	9.19 ± 15.59	23.08 ± 1.89	670 ± 10	> 100	–
